Hits are enriched below; roughly 1.6% of the tested compounds scored in any of these assays.
eIF4H FP inh: inhibitors of RNA binding by human eIF4H. hit rate 0.94% among 290,000. inhibition, % at 35 µM. eIF4H fluorescence polarization binding assay. Q15056;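 also: calls also rest on retests at 20 µM and on dose response follow-up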
PABP polyA inh: blocks human PABP binding to poly(A) RNA; calls only at 35 µM; AID 2014; hit rate 1% among 290,000; fluorescence polarization;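 also: calls also rest on retests at 20 µM and on dose response follow-up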
TCR CD3 inh: human TCR-CD3 binding inhibition; TAMRA-labeled TCR probe fluorescence, biochemical; inhibition, % at 9.4 µM; hit rate 0.37% among 360,000; in the data active = inhibition above about 19%;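 also: recombinant mutant TCR 2C K166C tagged with TAMRA read by polarization; 0% = receptor in buffer alone and 100% = receptor with positive control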
PABP1 MLLE inh: blocks PAM2 peptide binding to the PABP1 MLLE domain. P11940. hit rate 0.36% among 360,000. GST-MLLE / FITC-PAM2 fluorescence polarization. AID 588489. inhibition, % at 20 µM; in the data active = inhibition above about 35%, passing the limit was not always enough;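 also: plate controls were DMSO wells with GST-MLLE for no effect and wells lacking GST-MLLE protein for full effect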
RBBP9 inh: inhibitors of human serine hydrolase RBBP9 | hit rate 0.2% among 220,000 | recombinant RBBP9, FP-Rh probe fluorescence polarization | AID 1515 | inhibition, % at 7.94 µM;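 active = inhibition above the campaign mean of all tested compounds plus 3 SD, cut at about 14% in these data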;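 also: plate controls were DMSO wells with RBBP9 for no effect and wells lacking RBBP9 protein for full effect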
Target sequence (O75884 whole entry, looked up): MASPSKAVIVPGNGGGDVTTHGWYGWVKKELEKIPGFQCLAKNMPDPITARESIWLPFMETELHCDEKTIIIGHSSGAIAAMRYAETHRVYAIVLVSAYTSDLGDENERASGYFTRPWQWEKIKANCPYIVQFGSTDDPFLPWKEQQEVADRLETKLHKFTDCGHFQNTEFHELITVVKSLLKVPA
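Material: RBBP9 protein. Amount: RBBP9 at 2.5 µM in dispensed solution, before mixing. Schedule: 30 min then 45 min, 25 °C. Medium: Tris buffer pH 8.0, NaCl, Pluronic. Measured by: fluorescence polarization. Measure: percent inhibition from mP, scaled between DMSO and no-protein wells. Replication: one well per compound.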
* = called active by the depositor; i = inactive; ? = inconclusive; . = no result shown; + = active, no number. Unless noted, no rule for the calls is given here.

SMILES	eIF4H FP inh	PABP polyA inh	TCR CD3 inh	PABP1 MLLE inh	RBBP9 inh
Cc1ccccc1N=Nc1ccc(O)c2ncccc12	25.7	i	5.3	-2.9	-9.5
CCCCN(C(=O)c1cccc(S(=O)(=O)N2CCOCC2)c1)c1c(N)n(CCC)c(=O)[nH]c1=O	12.9	+	-4.5	-4.0	-1.5
C/C(=N\NC(=S)NCc1ccccc1)c1cccc(Br)c1	-5.0	i	3.8	23.0	2.0
O=C(CSc1nc2ccccc2o1)c1cc2ccccc2oc1=O	22.0	i	-2.7	38.5*	-11.8
O=C1CC(c2ccccc2)Oc2cc(O)cc(O)c21 (stereo not given)	-2.4	i	-7.0	-1.6	.
O=C1CSC(c2cccs2)N1c1nncs1 (stereo not given)	.	.	2.0	.	.
NC(Cc1ccc(O)cc1)C(=O)NN=Cc1ccccc1O (stereo not given)	.	.	3.9	.	.
C[C@@H]1COc2cccc(NCCO)c2S(=O)(=O)N1	.	.	-1.1	.	.
Fc1cccc(NC(=S)Nc2cccnc2)c1	-0.2	i	-1.7	42.5*	-3.3
CCCOC(=O)Nc1nc2ccccc2o1	72.5*	+	5.3	10.6	-6.5
O=C(Nc1cccnc1)Nc1cccc(F)c1	-1.9	i	5.5	1.5	.
N=c1c(C(=O)NCc2ccco2)cc2c(=O)n3ccccc3nc2n1C1CCCC1	77.7*	+	5.5	32.3	.
OC(c1ccccc1)(c1ccccc1)C1CCN(CCCOc2ccc(-c3cccnc3)cc2)CC1	.	.	-0.5	.	.
C(=Nc1cccc2c(N=Cc3ccco3)cccc12)c1ccco1	?	i	.	66.7*	-1.6
O=C(O)CSC1CC(=O)N(c2ccc(Cl)c(Cl)c2)C1=O (stereo not given)	-7.7	i	5.5	41.0*	3.1
CC[n+]1c(C)n(-c2ccccc2)c2ccc(C(=O)OC)cc21	1.1	+	8.0	-84.9	-7.0
O=C(/C=C/c1ccccc1)c1cc(Br)ccc(=O)c1O	82.6*	+	8.4	-69.9	0.9
CC(C)(C)C1=CC(CC(N)=O)(C(C)(C)C)OC1=O (stereo not given)	.	.	-5.5	.	.
O=C(O)CC(Sc1ccc(Cl)cc1)C(=O)Nc1ccccc1 (stereo not given)	.	.	1.1	.	.
CCCNC(=O)c1ccc2c(=O)n(Cc3ccco3)c(=S)[nH]c2c1	91.4*	+	-1.3	-62.4	-13.9
O=C(CN1CCCCCC1)N1c2ccccc2Sc2ccccc21	-6.2	i	-2.1	-10.6	-10.9
COc1cc(OC)c(C2Nc3cccc4cccc(c34)N2)c(OC)c1	70.2*	+	-2.6	18.6	.
O=c1cc(CSc2nnc(-c3cccs3)n2Cc2ccccc2)nc2sc3ccccc3n12	45.8	i	2.1	-104.2	-30.3
C[C@@H]1CN([C@@H](C)CO)C(=O)CCCn2nncc2CO[C@H]1CN(C)C(=O)Nc1ccc(N2CCN(C)CC2)cc1	.	.	-4.7	.	.
CC(C)NC(=O)c1ccc2c(=O)n(Cc3ccco3)c(=S)[nH]c2c1	8.1	i	2.3	-69.1	-4.4
SMILES	eIF4H FP inh	PABP polyA inh	TCR CD3 inh	PABP1 MLLE inh	RBBP9 inh
Nc1c(C(=O)Nc2ccc(Br)cc2)sc2nc(-c3ccco3)ccc12	80.9*	+	7.0	-9.2	-8.0
Oc1ccc(CNc2ccccc2)c2cccnc12	20.3	i	.	41.2*	-3.9
CCC(CC)COC(=O)C(C#N)c1nc2ccccc2nc1N1CCN(CC)CC1 (stereo not given)	80.9*	+	6.3	-6.8	-2.1
C#CCN(C(=O)Nc1ccccc1)c1ccccc1	3.2*	+	-8.2	8.4	-5.8
Cc1nn(-c2ccccc2)c(Cl)c1/C=N/Nc1ccc(S(=O)(=O)Nc2ccccc2C(=O)O)cc1[N+](=O)[O-]	91.5*	+	0.3	-6.8	-7.2
COc1cc(/C=N/NC(=O)CSc2cc(C)c(Br)cc2C)ccc1O	-5.7	i	4.1	-1.0	-7.2
COC(=O)c1c(NC(=S)Nc2cc(OC)c(Cl)cc2OC)sc2c1CCCCC2	8.5	i	-0.8	47.2*	-2.1
CCOc1ccc(N=Nc2c(=O)[nH]n3c(=O)cc(C)[nH]c23)cc1	-1.9	i	-4.1	-1.9	31.9*
Cc1ccc(Cn2c(=S)[nH]c3ccc(N4CCOCC4)cc3c2=O)o1	72.4*	+	3.2	14.2	6.3
CCc1c(-c2ccccc2F)ncn1CCc1ccccc1OC	.	.	1.2	.	.
COc1ccc(C(=O)Nc2ccc(C(=O)Nc3cccnc3)cc2)cc1	-12.9	i	3.6	-11.2	.
